Experiments:
A549 [1] = test: Induction of apoptosis in human A549 cells assessed as late apoptotic cells at 0.3 uM incubated for 48 hrs by Annexin V-FITC and PI staining based flow cytometric analysis (reference value: 3.0%); format: functional
[2] = biological target: T1, Hsp90 co-chaperone Cdc37 (Homo sapiens) (UniProt Q16543); test: Binding affinity to Cdc37 in human A549 cells assessed as inhibition of HSP90-Cdc37 interaction by measuring decrease in CDK4 protein level incubated for 12 hrs by Western blot analysis; format: cell-based
T1 sequence (whole entry): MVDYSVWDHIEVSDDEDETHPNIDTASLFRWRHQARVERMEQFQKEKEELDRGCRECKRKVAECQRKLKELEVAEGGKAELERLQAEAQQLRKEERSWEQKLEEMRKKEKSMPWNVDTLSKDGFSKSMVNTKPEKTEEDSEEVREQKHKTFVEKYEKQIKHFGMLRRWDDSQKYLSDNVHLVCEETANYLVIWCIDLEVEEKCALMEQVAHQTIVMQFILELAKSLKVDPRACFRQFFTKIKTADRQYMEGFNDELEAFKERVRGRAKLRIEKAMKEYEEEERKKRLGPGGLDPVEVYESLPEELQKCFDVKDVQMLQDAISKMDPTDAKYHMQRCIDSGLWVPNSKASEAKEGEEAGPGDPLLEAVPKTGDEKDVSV
Method in brief: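 A549 cells (5×10^5 per 6 cm dish) were allowed to settle 12 h, then treated with DMSO or compound at the indicated concentrations for 12 h. Lysates were adjusted to 3 mg/ml protein by BCA and resolved on 10% SDS-PAGE, then Western blotted. β-actin or Hsp90 served as the loading control. Three separate experiments, mean ± SD.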

A549 [3] = test: Induction of cell cycle arrest in human A549 cells assessed as increase in accumulation at G0/G1 phase incubated for 24 hrs by PI staining based flow cytometric analysis; format: functional
Method in brief: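 A549 cells (4×10^5 per 6 cm dish) were grown 24 h, then exposed to compound (0.2, 0.4, 0.8 μM) or DMSO for 24 h. Cells fixed in 75% ethanol at −20 °C for at least 12 h, treated with RNase A at 37 °C for 30 min, then stained with PI for 15 min in the dark. Analysed by flow cytometry, mean ± SD, n = 3.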

CC1=C(O)C(=O)C=C2C1=CC=C1[C@@]2(C)CC[C@@]2(C)[C@@H]3C[C@](C)(C(=O)OCCCOC(=O)/C=C(\C#N)c4ccc(F)cc4)CC[C@]3(C)CC[C@]12C
Activity (A549 [1]): 9.3% | inhibition [2]: Dose-dependent effect | Activity (A549 [3]): Dose-dependent effect

From ChEMBL document CHEMBL4376838, “Discovery of Novel Celastrol Derivatives as Hsp90-Cdc37 Interaction Disruptors with Antitumor Activity” (J Med Chem, 2019)
